“Also recorded” adds a separate entry of the source. Read-outs that look alike come from different tables or passages of the source.
Key:
786–0 = conditions: NCI panel, renal cancer; cited from earlier work
SR = conditions: NCI panel, leukemia; cited from earlier work
HS 578T = conditions: NCI panel, breast cancer; cited from earlier work
HCT-15 = conditions: NCI panel, colon cancer; cited from earlier work
RPMI-8226 = conditions: NCI panel, leukemia; cited from earlier work
SF-539 = conditions: NCI panel, CNS cancer; cited from earlier work
UO-31 = conditions: NCI panel, renal cancer; cited from earlier work
HeLa [1] = conditions: read-out: IC50 ± SD HeLa; parental line; results previously published; cited from earlier work
A498 = conditions: NCI panel, renal cancer; cited from earlier work
U251 = conditions: NCI panel, CNS cancer; cited from earlier work
PC-3 = conditions: NCI panel, prostate cancer; cited from earlier work
OVCAR-8 = conditions: NCI panel, ovarian cancer; cited from earlier work
A549/ATCC = conditions: NCI panel, NSCLC; cited from earlier work
M14 = conditions: NCI panel, melanoma; cited from earlier work
RXF 393 = conditions: NCI panel, renal cancer; cited from earlier work
MCF7 = conditions: NCI panel, breast cancer; cited from earlier work
HeLa WTβIII [2] = conditions: IC50 HeLa WTβIII / IC50 HeLa; results previously published; cited from earlier work
HCT-116 = conditions: NCI panel, colon cancer; cited from earlier work
SK-OV-3 [3] = conditions: NCI panel, ovarian cancer; cited from earlier work
MDA-MB-468 = conditions: NCI panel, breast cancer; cited from earlier work
COLO 205 = conditions: NCI panel, colon cancer; cited from earlier work
HOP-62 = conditions: NCI panel, NSCLC; cited from earlier work
SNB-19 = conditions: NCI panel, CNS cancer; cited from earlier work
[4] = test system: microtubules in A-10 cells; conditions: read-out: EC50 for microtubule depolymerization in A-10 cells; results previously published; cited from earlier work
SF-268 = conditions: NCI panel, CNS cancer; cited from earlier work
NCI-H23 = conditions: NCI panel, NSCLC; cited from earlier work
SK-MEL-5 = conditions: NCI panel, melanoma; cited from earlier work
OVCAR-4 = conditions: NCI panel, ovarian cancer; cited from earlier work
NCI/ADR-RES = conditions: NCI panel, ovarian cancer; cited from earlier work
HOP-92 = conditions: NCI panel, NSCLC; cited from earlier work
DU-145 = conditions: NCI panel, prostate cancer; cited from earlier work
K-562 = conditions: NCI panel, leukemia; cited from earlier work
NCI-H322M = conditions: NCI panel, NSCLC; cited from earlier work
SF-295 = conditions: NCI panel, CNS cancer; cited from earlier work
HT29 = conditions: NCI panel, colon cancer; cited from earlier work
SK-OV-3 [5] = conditions: read-out: IC50 ± SD SK-OV-3; parental line; results previously published; cited from earlier work
SN12C = conditions: NCI panel, renal cancer; cited from earlier work
IGROVI [6] = conditions: NCI panel, ovarian cancer; cited from earlier work
HL-60(TB) = conditions: NCI panel, leukemia; cited from earlier work
OVCAR-5 = conditions: NCI panel, ovarian cancer; cited from earlier work
TK10 = conditions: NCI panel, renal cancer; cited from earlier work
ACHN = conditions: NCI panel, renal cancer; cited from earlier work
MDA-MB-435 cells [7] = conditions: read-out: IC50 ± SD MDA-MB-435; results previously published; cited from earlier work
MDA-MB-231/ATCC = conditions: NCI panel, breast cancer; cited from earlier work
EKVX = conditions: NCI panel, NSCLC; cited from earlier work
MDA-MB-435 = conditions: NCI panel, melanoma; cited from earlier work
NCI-H522 = conditions: NCI panel, NSCLC; cited from earlier work
SK-OV-3 MDR1-M6/6 = conditions: IC50 MDR1-M6/6 / IC50 SK-OV-3; results previously published; cited from earlier work
NCI-H460 = conditions: NCI panel, NSCLC; cited from earlier work
SNB-75 = conditions: NCI panel, CNS cancer; cited from earlier work
OVCAR-3 = conditions: NCI panel, ovarian cancer; cited from earlier work
NCI-H226 = conditions: NCI panel, NSCLC; cited from earlier work
KM12 = conditions: NCI panel, colon cancer; cited from earlier work
BT-549 = conditions: NCI panel, breast cancer; cited from earlier work
HCC-2998 = conditions: NCI panel, colon cancer; cited from earlier work
CCRF-CEM = conditions: NCI panel, leukemia; cited from earlier work
SK-MEL-28 = conditions: NCI panel, melanoma; cited from earlier work
MOLT-4 = conditions: NCI panel, leukemia; cited from earlier work
LOX IMVI = conditions: NCI panel, melanoma; cited from earlier work
HeLa cells = assay: Cell cycle distribution by flow cytometry; format: cell-based; conditions: 18 h, five-times the IC50
[8] = test system: microtubules in A-10 cells; assay: Microtubule depolymerization in A-10 cells; format: cell-based, rat; conditions: for microtubule depolymerization activity: tested up to 10 µM; for fold more potent than (±)-1·HCl, microtubule depolymerizing effects: relative to lead (±)-1·HCl; for fold lower microtubule depolymerizing potency than 3: relative to compound 3
HeLa [9] = assay: SRB antiproliferative assay, HeLa; format: cell-based
MDA-MB-435 cells [10] = assay: SRB antiproliferative assay, MDA-MB-435; format: cell-based; conditions: for IC50: Homo sapiens, MDA-MB-435, read-out: IC50 ± SD MDA-MB-435; for fold more potent than (±)-1·HCl, antiproliferative activity (MDA-MB-435): relative to lead (±)-1·HCl; for fold lower antiproliferative potency than 3: MDA-MB-435, relative to compound 3
NCI 60-cell line panel = assay: NCI cancer cell line panel; format: cell-based
MDA-MB-435 xenografts = assay: MDA-MB-435 flank xenograft model; format: in vivo, nude mice; conditions: ip, 60 mg/kg days 0 and 2, 50 mg/kg day 8; vs untreated control
Method in brief: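 Nude mice bilaterally implanted sc in the flank with MDA-MB-435 tumour fragments; dosing began once tumours reached ~200 mm3. Test compound was given ip in PBS containing <5% (v/v) 50:50 Cremophor/DMSO. […] Tumour volumes and body weights were recorded 2–3 times weekly. Final volumes were compared with untreated controls by one-way ANOVA with Dunnett's test.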

SK-OV-3 [11] = assay: SRB antiproliferative assay, SK-OV-3; format: cell-based; conditions: SK-OV-3 and SK-OV-3 MDR1-M6/6 cell lines
IGROVI [12] = assay: NCI panel growth inhibition, IGROVI; format: cell-based
Bovine brain tubulin = Bovine brain tubulin (Bos taurus, UniProt P81947+Q6B856); assay: Inhibition of tubulin assembly; format: biochemical; conditions: for fold more potent than (±)-1·HCl, tubulin assembly: relative to lead (±)-1·HCl
HeLa WTβIII [13] = assay: SRB antiproliferative assay, βIII-tubulin expressing HeLa WTβIII; format: cell-based; conditions: Homo sapiens, read-out: IC50 ± SD HeLa WTβIII

Bovine brain tubulin, sequence (Q6B856 whole entry): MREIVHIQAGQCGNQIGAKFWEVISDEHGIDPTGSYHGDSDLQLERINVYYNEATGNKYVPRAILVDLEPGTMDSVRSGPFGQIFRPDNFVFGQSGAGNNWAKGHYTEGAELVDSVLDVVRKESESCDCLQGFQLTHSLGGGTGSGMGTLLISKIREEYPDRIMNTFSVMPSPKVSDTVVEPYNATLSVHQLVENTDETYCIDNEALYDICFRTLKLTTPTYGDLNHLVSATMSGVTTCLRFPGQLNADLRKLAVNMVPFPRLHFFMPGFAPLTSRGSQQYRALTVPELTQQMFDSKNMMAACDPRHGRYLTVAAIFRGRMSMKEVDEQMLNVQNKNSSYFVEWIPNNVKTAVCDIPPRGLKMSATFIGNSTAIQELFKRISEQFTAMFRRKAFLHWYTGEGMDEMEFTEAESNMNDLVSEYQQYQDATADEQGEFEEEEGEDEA
Bovine brain tubulin, sequence (P81947 whole entry): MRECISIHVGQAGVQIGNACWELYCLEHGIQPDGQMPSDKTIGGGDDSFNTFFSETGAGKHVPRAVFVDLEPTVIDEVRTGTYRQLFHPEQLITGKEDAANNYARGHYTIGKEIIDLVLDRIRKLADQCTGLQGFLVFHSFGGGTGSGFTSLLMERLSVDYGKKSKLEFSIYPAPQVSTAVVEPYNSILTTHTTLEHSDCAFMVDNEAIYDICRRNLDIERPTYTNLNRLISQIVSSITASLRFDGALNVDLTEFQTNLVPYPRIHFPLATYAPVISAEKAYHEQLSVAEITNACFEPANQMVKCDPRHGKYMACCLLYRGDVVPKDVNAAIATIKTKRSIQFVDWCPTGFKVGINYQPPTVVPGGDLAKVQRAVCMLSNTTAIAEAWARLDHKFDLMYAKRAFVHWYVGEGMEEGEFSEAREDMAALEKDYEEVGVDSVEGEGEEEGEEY

Structure (SMILES): COc1ccc(N(C)c2nc(C)nc3c2CC(C)C3)cc1.Cl (racemic) [(±)-1·HCl, N-(4-methoxyphenyl)-N,2,6-trimethyl-6,7-dihydro-5H-cyclo-penta[d]-pyrimidin-4-aminium chloride]
- GI50 (786–0): 34.8 nM
- GI50 (SR): < 10 nM
- GI50 (HS 578T): < 10 nM
- GI50 (HCT-15): < 10 nM
- GI50 (RPMI-8226): 15.7 nM
- GI50 (SF-539): 11.4 nM
- GI50 (UO-31): 13.4 nM
- IC50 (HeLa [1]): 37.3 ± 4.1 nM
- GI50 (A498): < 10 nM
- GI50 (U251): 12.5 nM
- GI50 (PC-3): 14.6 nM
- GI50 (OVCAR-8): 32.8 nM
- GI50 (A549/ATCC): 24.4 nM
- GI50 (M14): 10.2 nM
- GI50 (RXF 393): < 10 nM
- GI50 (MCF7): < 10 nM
- Rr (relative resistance) (HeLa WTβIII [2]): 0.6
- GI50 (HCT-116): 15.1 nM
- GI50 (SK-OV-3 [3]): 27.5 nM
- GI50 (MDA-MB-468): < 10 nM
- GI50 (COLO 205): 18.3 nM
- GI50 (HOP-62): 19.4 nM
- GI50 (SNB-19): 36.9 nM
- EC50 [4]: 56 nM
- GI50 (SF-268): 15.2 nM
- GI50 (NCI-H23): 16.4 nM
- GI50 (SK-MEL-5): < 10 nM
- GI50 (OVCAR-4): 26.8 nM
- GI50 (NCI/ADR-RES): < 10 nM
- GI50 (HOP-92): 55.4 nM
- GI50 (DU-145): 21.4 nM
- GI50 (K-562): < 10 nM
- GI50 (NCI-H322M): 59 nM
- GI50 (SF-295): < 10 nM
- GI50 (HT29): 11.8 nM
- IC50 (SK-OV-3 [5]): 38.6 ± 3.1 nM
- GI50 (SN12C): 31.8 nM
- GI50 (IGROVI [6]): 11 nM
- GI50 (HL-60(TB)): < 10 nM
- GI50 (OVCAR-5): 38.5 nM
- GI50 (TK10): 292 nM
- GI50 (ACHN): 14.6 nM
- IC50 (MDA-MB-435 cells [7]): 17 ± 0.7 nM
- GI50 (MDA-MB-231/ATCC): 24.6 nM
- GI50 (EKVX): 19.6 nM
- GI50 (MDA-MB-435): < 10 nM
- GI50 (NCI-H522): < 10 nM
- Rr (relative resistance) (SK-OV-3 MDR1-M6/6): 1.2
- GI50 (NCI-H460): 23.4 nM
- GI50 (SNB-75): < 10 nM
- GI50 (OVCAR-3): < 10 nM
- GI50 (NCI-H226): 31.5 nM
- GI50 (KM12): < 10 nM
- GI50 (BT-549): 21.9 nM
- GI50 (HCC-2998): 24 nM
- GI50 (CCRF-CEM): 16.3 nM
- GI50 (SK-MEL-28): < 10 nM
- GI50 (MOLT-4): 31.8 nM
- GI50 (LOX IMVI): 22.7 nM

Structure (SMILES): COc1ccc(/C=C\c2cc(OC)c(OC)c(OC)c2)cc1O [CA-4, combretastatin A-4]
- accumulation of cells in G2/M (HeLa cells): significant accumulation of cells in G2/M

Structure (SMILES): COc1ccc(Nc2ncnc3occ(C)c23)cc1 [Compound 2, N-(4-Methoxyphenyl)-5-methylfuro[2,3-d]pyrimidin-4-amine]
- microtubule depolymerization activity [8]: inactive; also recorded: essentially devoid of activity

Structure (SMILES): COc1ccc(N(C)c2ncnc3occ(C)c23)cc1 [Compound 3, N-(4-Methoxyphenyl)-N,5-dimethylfuro[2,3-d]pyrimidin-4-amine]
- fold better activity than (±)-1·HCl (HeLa [9]; HeLa and HeLa WT βIII cell lines): 4 fold
- IC50 (MDA-MB-435 cells [10]): 4.3 ± 0.3 nM
- fold more potent than (±)-1·HCl, antiproliferative activity (MDA-MB-435) (MDA-MB-435 cells [10]): about 4 fold
- GI50 (NCI 60-cell line panel): < 10 nM
- accumulation of cells in G2/M (HeLa cells): significant accumulation of cells in G2/M
- antitumor effect (tumor growth) (MDA-MB-435 xenografts): statistically significant antitumor effects; also recorded: statistically significant inhibition of tumor growth; also recorded: significantly inhibited tumor growth
- fold more potent than (±)-1·HCl, microtubule depolymerizing effects [8]: 2.3 fold
- fold higher potency than (±)-1·HCl (SK-OV-3 [11]): 5 fold
- GI50 (IGROVI [12]): < 10 nM

Structure (SMILES): CCN(c1ccc(OC)cc1)c1ncnc2occ(C)c12 [Compound 4, N-Ethyl-N-(4-methoxyphenyl)-5-methylfuro[2,3-d]pyrimidin-4-amine]
- fold more potent than (±)-1·HCl, tubulin assembly (Bovine brain tubulin): about 2 fold
- IC50 (MDA-MB-435 cells [10]): 8.1 ± 0.5 nM
- fold more potent than (±)-1·HCl, antiproliferative activity (MDA-MB-435) (MDA-MB-435 cells [10]): 1.4–2.1 fold
- accumulation of cells in G2/M (HeLa cells): significant accumulation of cells in G2/M
- fold lower microtubule depolymerizing potency than 3 [8]: 2 fold
- fold more potent than (±)-1·HCl, microtubule depolymerizing effects [8]: equipotent

Structure (SMILES): COc1ccc(N(c2ncnc3occ(C)c23)C(C)C)cc1 [Compound 5, N-Isopropyl-N-(4-methoxyphenyl)-5-methylfuro[2,3-d]pyrimidin-4-amine]
- IC50 (MDA-MB-435 cells [10]): 504 ± 28 nM
- fold less potent (IC50) than 4 (MDA-MB-435 cells [10]; antiproliferative, relative to N-Et analogue 4): 60 fold
- microtubule depolymerization activity [8]: ineffective

Structure (SMILES): CCCN(c1ccc(OC)cc1)c1ncnc2occ(C)c12 [Compound 6, N-(4-Methoxyphenyl)-5-methyl-N-propylfuro[2,3-d]pyrimidin-4-amine]
- fold more potent than (±)-1·HCl, tubulin assembly (Bovine brain tubulin): about 2 fold
- IC50 (MDA-MB-435 cells [10]): 27.3 ± 4.5 nM

Structure (SMILES): CCCCN(c1ccc(OC)cc1)c1ncnc2occ(C)c12 [Compound 7, N-Butyl-N-(4-methoxyphenyl)-5-methylfuro[2,3-d]pyrimidin-4-amine]
- fold more potent than (±)-1·HCl, tubulin assembly (Bovine brain tubulin): about 2 fold
- IC50 (MDA-MB-435 cells [10]): 100 ± 6.5 nM

Structure (SMILES): CCc1ccc(N(C)c2ncnc3occ(C)c23)cc1 [Compound 8, N-Methyl-N-(4-ethylphenyl)-5-methylfuro[2,3-d]pyrimidin-4-amine]
- IC50 (MDA-MB-435 cells [10]): 183 ± 13 nM
- fold lower antiproliferative potency than 3 (MDA-MB-435 cells [10]): 43 fold
- fold lower microtubule depolymerizing potency than 3 [8]: 30 fold

Structure (SMILES): CSc1ccc(N(C)c2ncnc3occ(C)c23)cc1 [Compound 9, N,5-Dimethyl-N-(4-(methylthio)phenyl)furo[2,3-d]pyrimidin-4-amine]
- fold better than 3, tubulin assembly IC50 (Bovine brain tubulin; relative to compound 3): 3 fold
- IC50 (MDA-MB-435 cells [10]): 12.3 ± 0.9 nM
- fold lower antiproliferative potency than 3 (MDA-MB-435 cells [10]): 3 fold
- fold more potent than (±)-1·HCl, antiproliferative activity (MDA-MB-435) (MDA-MB-435 cells [10]): 1.4–2.1 fold
- fold lower microtubule depolymerizing potency than 3 [8]: 2 fold
- fold more potent than (±)-1·HCl, microtubule depolymerizing effects [8]: equipotent

Structure (SMILES): CC(=O)O[C@H]1C(=O)[C@@]2(C)[C@H]([C@H](OC(=O)c3ccccc3)[C@]3(O)C[C@H](OC(=O)[C@H](O)[C@@H](NC(=O)c4ccccc4)c4ccccc4)C(C)=C1C3(C)C)[C@]1(OC(C)=O)CO[C@@H]1C[C@@H]2O [paclitaxel]
- IC50 (HeLa WTβIII [13]): 24 ± 3 nM
- IC50 (HeLa [9]; Homo sapiens, HeLa, read-out: IC50 ± SD HeLa): 2.8 ± 0.36 nM

— article PMC5590101 (Journal of medicinal chemistry, 2016)
